Experiments:
[1] = biological target: T1, Human immunodeficiency virus type 1 protease (Human immunodeficiency virus 1, UniProt Q72874); experiment: Inhibition concentration against HIV-1 protease
How it was run: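 Purified HIV-1 protease (30 nM) added after 5 min preincubation of 60.8 µM chromophoric HIV substrate III with inhibitor (DMSO, final below 2.5%). Buffer: 50 mM each glycine, sodium acetate, MES and Tris-HCl, 1.0 M NaCl, 1 mM EDTA, 1 mM DTT, pH 5.5, 37 °C. Cleavage rate from absorbance change at 300 nm. IC50 from activity versus log inhibitor concentration.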

[2] = biological target: T1, Human immunodeficiency virus type 1 protease; experiment: Binding affinity against HIV-1 protease
How it was run: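 Ki from the activity of 20 nM HIV-1 protease across a matrix of substrate (HIV substrate III at 10, 20, 50 and 100 µM) and at least three inhibitor levels: roughly the estimated Ki and 2–4 times it. Tight-binding rate equation fitted by nonlinear regression. Buffer and read-out as in the spectrophotometric cleavage assay.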

[3] = biological target: Human immunodeficiency virus type 1 protease (Human immunodeficiency virus 1) (UniProt Q72874); conditions: 10 uM

| inhibition [3] | Structure (SMILES) | IC50 [1] | Ki [2] |
| --- | --- | --- | --- |
| – | O=C1N(Cc2ccccc2)[C@H](CCCc2ccccc2)[C@H](O)[C@@H](O)[C@@H](CCCc2ccccc2)N1Cc1ccccc1 | 10000 nM | 570 nM |
| – | O=S1(=O)N(Cc2ccccc2)[C@H](CCc2ccccc2)[C@H](O)[C@@H](O)[C@@H](CCc2ccccc2)N1Cc1ccccc1 | 200 nM | 14.7 nM |
| 0% | O=C1N(Cc2ccccc2)[C@H](COc2ccccc2)[C@@H](O)[C@H](O)[C@@H](COc2ccccc2)N1Cc1ccccc1 | – | – |
| – | O=C1N(Cc2ccccc2)[C@H](CCc2ccccc2)[C@H](O)[C@@H](O)[C@@H](CCc2ccccc2)N1Cc1ccccc1 | 4000 nM | 214 nM |
| 15% | O=C1N(Cc2ccccc2)[C@@H](COc2ccccc2)[C@@H](O)[C@H](O)[C@H](COc2ccccc2)N1Cc1ccccc1 | – | – |
| – | O=C1N(Cc2ccc(CO)cc2)[C@H](COc2ccccc2)[C@H](O)[C@@H](O)[C@@H](COc2ccccc2)N1Cc1ccc(CO)cc1 | 10 nM | 0.23 nM |
| – | O=C1N(Cc2ccccc2)[C@H](COc2ccccc2)[C@H](O)[C@@H](O)[C@@H](COc2ccccc2)N1Cc1ccccc1 | 80 nM | – |
| – | O=C1N(Cc2ccc(CO)cc2)[C@H](Cc2ccccc2)[C@H](O)[C@@H](O)[C@@H](Cc2ccccc2)N1Cc1ccc(CO)cc1 [DMP-323] | 15 nM | – |
| – | O=S1(=O)N(Cc2ccccc2)[C@H](COc2ccccc2)[C@H](O)[C@@H](O)[C@@H](COc2ccccc2)N1Cc1ccccc1 | 200 nM | – |
| – | COC(=O)c1ccc(CN2C(=O)N(Cc3ccc(C(=O)OC)cc3)[C@H](COc3ccccc3)[C@H](O)[C@@H](O)[C@H]2COc2ccccc2)cc1 | 8000 nM | – |
| 10% | O=C1N(Cc2ccccc2)[C@@H](COc2ccccc2)[C@H](O)[C@@H](O)[C@H](COc2ccccc2)N1Cc1ccccc1 | – | – |

Reference: ChEMBL document CHEMBL1129971, “Cyclic HIV-1 protease inhibitors derived from mannitol: synthesis, inhibitory potencies, and computational predictions of binding affinities” (J Med Chem, 1997)
